In data set [1] the test system is U-937. In words: Induction of apoptosis in p53 null human U937 cells at 0.25 to 0.5 uM preincubated with NAC for 3 hrs followed by compound addition measured after 24 hrs by annexin V-FITC/PI staining based flow cytometry. The format is functional, cell-based. In outline:
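U937 cells preincubated 3 h with 3 mM NAC or vehicle, washed with PBS, then drug-treated 24 h. Annexin V-FITC/PI staining by flow cytometry, reported as % Annexin V+.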

The species named for a further data set is Homo sapiens. Conditions: at 1 µM.
Data set [2] concerns AML. In words: Induction of apoptosis in patient derived AML-92 cells after 24 hrs by annexin V-FITC/PI staining based flow cytometry. The format is functional, cell-based. The note with it: Homo sapiens. In outline: (§1)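 Primary AML samples purified by Ficoll-Hypaque density centrifugation and cultured in RPMI 1640 with 20% FBS, ITS and 20% 5637 bladder cancer cell supernatant as a GM-CSF source. Treated 24 h, then Annexin V-FITC/PI flow cytometry as % Annexin V+. Single experiment in triplicate.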

In data set [3] the test system is U-937. The data set is described as follows: Induction of apoptosis in p53 null human U937 cells at 0.25 uM after 24 hrs by annexin V-FITC/PI staining based flow cytometry. The format is functional. A digest of the protocol:
(§2)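 Cells treated 24 h, single agents or SAHA+PL at 1:1 (each drug at the stated concentration). Annexin V-FITC/PI kit staining, then flow cytometry, reported as % Annexin V+ cells. Three independent experiments in triplicate, with data from one representative experiment. DMSO <0.1% vehicle control.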
A general note: In flow cytometry, cells or beads pass a laser one at a time.

Data set [4] has as its system U-937. In words: Induction of apoptosis in p53 null human U937 cells at 2 uM after 24 hrs by annexin V-FITC/PI staining based flow cytometry. In kind it is functional. In outline:
(§3)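 Human U937 AML cells (p53 null) in RPMI 1640 with 10% FBS, 2 mM L-glutamine, penicillin/streptomycin, 37 °C, 5% CO2. Exposed 24 h to compound alone or with SAHA; vehicle DMSO < 0.1% v/v. Annexin V-FITC/PI staining and flow cytometry, reported as % Annexin V+ cells. Three independent experiments in triplicate; one representative shown. EC50 taken as concentration giving 50% Annexin V+ cells versus vehicle.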

Data set [5] is described as follows: Chemical stability of the compound in pH 7.4 phosphate buffer at 50 uM incubated up to 4 hrs in presence of GSH by HPLC analysis. In kind it is physicochemical. Conditions: pH 7.4, 4 h. In outline: (§4)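 Compound at 50 μM incubated with or without 5 mM GSH in phosphate buffer pH 7.4 at 37 °C for up to 4 h. Mixtures analysed by HPLC with water/0.1% formic acid/10% methanol versus 0.1% formic acid in acetonitrile, 0.5 mL/min, 10–80% B gradient over 18 min.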

For data set [6], the system named is U-937. In words: Induction of apoptosis in p53 null human U937 cells assessed as caspase 3 cleavage at 0.25 to 0.5 uM after 24 hrs by Western blot analysis. The format is functional, cell-based. A digest of the protocol:
(§5)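 U937 cells exposed for 24 h. Lysates with protease/phosphatase inhibitors were separated by SDS-PAGE, transferred to PVDF and probed for PARP and cleaved caspase-3, with β-actin as loading control.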
For orientation: In western blotting, separated proteins are transferred to a membrane and probed.

Data set [7] in a line: Chemical stability of the compound in pH 7.4 phosphate buffer at 50 uM incubated up to 4 hrs in absence of GSH by HPLC analysis. In kind it is physicochemical. The note with it: pH 7.4, 4 h. A digest of the protocol: as §4
The test system of data set [8] is U-937. In words: Induction of apoptosis in p53 null human U937 cells at 1 uM after 24 hrs by annexin V-FITC/PI staining based flow cytometry. In kind it is functional. A digest of the protocol: as §2
Data set [9] deals with AML. In words: Induction of apoptosis in patient derived AML-91 cells after 24 hrs by annexin V-FITC/PI staining based flow cytometry. In kind it is functional, cell-based. Conditions: Homo sapiens. In outline:
as §1

For the next data set, the system named is MCF-10A. The data set is described as follows: Cytotoxicity against human MCF10A cells assessed as decrease in cell viability at 0.5 to 5 uM after 24 hrs by MTT assay. In kind it is cell-based. In outline: (§6)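 MCF-10A (DMEM/F12, 5% horse serum, hydrocortisone, cholera toxin, insulin, EGF) and U937 (RPMI 1640, 10% FBS) were exposed to 0.5–5 μM, alone or PL+SAHA 1:1, for 24 h. MTT 0.05 mg/mL, 3 h at 37 °C, DMSO solubilization, A570. Viability given as mean ± SD of four to six independent experiments. DMSO <0.1% vehicle control.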
In general terms: Tetrazolium assays rely on reduction of a dye to a coloured formazan, in cell work by metabolically active cells.

Data set [10] relates to AML. The data set is described as follows: Induction of apoptosis in patient derived AML cells assessed as caspase 3 cleavage at 0.25 to 2 uM after 24 hrs by Western blot analysis. The format is functional, cell-based. The note with it: Homo sapiens. A digest of the protocol: (§7)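 Primary AML patient cells, Ficoll-Hypaque purified and grown in RPMI 1640/20% FBS with ITS and 5637 supernatant. Exposed 24 h; whole-cell lysates prepared with protease/phosphatase inhibitors, run on SDS-PAGE, blotted to PVDF and probed for PARP and cleaved caspase-3.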

Data set [11] has as its system AML. In words: Induction of apoptosis in patient derived AML cells assessed as PARP-1 cleavage at 0.25 to 2 uM after 24 hrs by Western blot analysis. The format is functional, cell-based. The note with it: Homo sapiens. In outline: as §7
Data set [12] has as its system U-937. The data set is described as follows: Induction of apoptosis in p53 null human U937 cells assessed as PARP-1 cleavage at 0.25 to 0.5 uM after 24 hrs by Western blot analysis. The format is functional, cell-based. A digest of the protocol:
as §5

In data set [13] the test system is U-937. The data set is described as follows: Cytotoxicity against p53 null human U937 cells assessed as decrease in cell viability at 0.5 to 5 uM after 24 hrs by MTT assay. The format is functional, cell-based. In outline: as §6
For data set [14], the system named is U-937. In words: Induction of apoptosis in p53 null human U937 cells at 0.5 uM after 24 hrs by annexin V-FITC/PI staining based flow cytometry. The format is functional. A digest of the protocol:
as §2

Data set [15] deals with U-937. The data set is described as follows: Induction of apoptosis in p53 null human U937 cells at 0.25 to 2 uM after 24 hrs by annexin V-FITC/PI staining based flow cytometry. In kind it is functional, cell-based. A digest of the protocol:
as §2

Data set [16] has as its system U-937. The data set is described as follows: Induction of DNA damage in p53 null human U937 cells at 2 uM after 20 hrs by SYBR gold staining based alkaline comet assay. In kind it is functional, cell-based. In outline: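 U937 cells treated 20 h with SAHA and PL alone or combined (16 h for hybrids). Alkaline single-cell gel electrophoresis, SYBR Gold staining, microscopy. Median % DNA in tail from 4 replicate gels ± s.e.m.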

Data set [17] deals with U-937. In words: Induction of apoptosis in p53 null human U937 cells at 2 uM preincubated with NAC for 3 hrs followed by compound addition measured after 24 hrs by annexin V-FITC/PI staining based flow cytometry. The format is functional, cell-based. A digest of the protocol:
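U937 cells preincubated 3 h with 3 mM NAC or vehicle and washed with PBS to remove excess NAC. Then drug alone or with SAHA for 24 h. Apoptosis scored as % Annexin V+ by Annexin V-FITC/PI flow cytometry; vehicle DMSO < 0.1% v/v.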

Data set [18] is described as follows: Antiproliferative activity against human CMS cells after 72 hrs by MTT assay. The format is functional, cell-based. A digest of the protocol: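 AML cell lines grown in RPMI 1640 with 10% FBS (20% for MOLM-13), 2 mM L-glutamine and penicillin/streptomycin at 37 °C, 5% CO2. Ara-C-resistant HL-60 and CMK sublines came from stepwise cytarabine selection and were kept in 600 nM or 300 nM cytarabine respectively. Cells were treated 72 h. MTT 0.05 mg/mL, 3 h at 37 °C, DMSO solubilization, absorbance at 570 nm. IC50 given ± SEM.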

Data set [19] has as its system U-937. In words: Induction of cell death in p53 null human U937 cells at 1 to 4 uM after 24 hrs by annexin V-FITC/PI staining based flow cytometry. In kind it is functional. A digest of the protocol: as §3

The source made the active and inactive calls. The rule behind the calls is not given here.

For the compound `COc1cc(/C=C/C(=O)N2CCC=C(Cl)C2=O)cc(OC)c1OCCCCCCC(=O)NO`, the result in the data set on U-937 [1] was inactive. Moreover, the inhibition entry in the data set listed under Homo sapiens was “Active”. Also, the Activity result was “Dose-dependent effect” in the data set on AML [2]; 29.9% in the data set on U-937 [3]; 100% in the data set with U-937 [4]; 88% in the data set on U-937 [8]; “Dose-dependent effect” in the data set on AML [9]; “Toxic” with MCF-10A. The Activity with U-937 [14] is 49.2%. Also, the results for the Stability entry in [5] and in data set [7] were “Unstable” and “Stable”, respectively. Also, the outcome in the data set on U-937 [6], in the data set with AML [10], with AML [11], in the data set with U-937 [12] and with U-937 [13] was Active.
For the compound `COC(=O)CCCCCCOc1c(OC)cc(/C=C/C(=O)N2CCC=C(Cl)C2=O)cc1OC`, the inhibition result in the data set listed under Homo sapiens is “inactive”. This compound also had an Activity in the data set on U-937 [8] of 29.7%.
As for `COc1cc(/C=C/C(=O)N2CCCCC2=O)cc(OC)c1OCCCCCCC(=O)NO`, in the data set with U-937 [15], the result was inactive. Also, the inhibition entry in the data set filed under Homo sapiens was “Active”.
With `COc1cc(/C=C/C(=O)N2CCC(C)=CC2=O)cc(OC)c1OCCCCCCC(=O)NO`, the result in the data set on U-937 [15] was inactive. Also, the inhibition result in the data set listed under Homo sapiens is “Active”.
What is called IC50 is the concentration at which inhibition is half-maximal. Take `O=C(CCCCCCC(=O)Nc1ccccc1)NO` [VORINOSTAT]: the result in the data set with U-937 [16] and in the data set with U-937 [17] was inactive. Also, the values for the Activity in the data set on U-937 [4] and in the data set on MCF-10A were 25% and “Non-Toxic”, respectively. The compound also gave a concentration for half-maximal inhibition (IC50) in data set [18] of 1020 nM. The outcome with U-937 [19] was Active.
As for `COC(=O)CCCCCCOc1c(OC)cc(/C=C/C(=O)N2CCC=CC2=O)cc1OC`, the outcome in the data set on U-937 [15] was inactive. Further, the inhibition entry in the data set listed under Homo sapiens is “inactive”.
`COc1cc(C(=O)N2CCC=C(Cl)C2=O)cc(OC)c1OCCCCCCC(=O)NO`: the inhibition entry in the data set listed under Homo sapiens is “Active”. Besides, the Activity was 40% in the data set on U-937 [4] and “Non-Toxic” with MCF-10A. Also, the Stability entry in data set [5] was “Unstable”. The result in the data set on U-937 [13] was Active.
On to `COc1cc(C(=O)N2CCC=CC2=O)cc(OC)c1OCCCCCCC(=O)NO`, for which the inhibition result in the data set listed under Homo sapiens is “Active”. Moreover, the figures for the Activity in the data set with U-937 [4] and in the data set with MCF-10A were 40% and “Non-Toxic”, respectively. For the same compound, the result in the data set with U-937 [13] was Active.

The values above are taken from ChEMBL document CHEMBL4000155, “Synthesis and Antileukemic Activities of Piperlongumine and HDAC Inhibitor Hybrids against Acute Myeloid Leukemia Cells” (J Med Chem, 2016).
